Results from ChEMBL document CHEMBL4364248, “Discovery of 1,2,4-oxadiazole-Containing hydroxamic acid derivatives as histone deacetylase inhibitors potential application in cancer therapy” (Eur J Med Chem, 2019).

Assays:
Histone deacetylase 1 [1] = molecular target: T1, Histone deacetylase 1 (Homo sapiens, UniProt Q13547); assay: Inhibition of recombinant full length HDAC1 (unknown origin) using Ac-peptide-AMC as substrate at 100 nM after 1 hr by fluorescence assay relative to control
In short: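 Full-length recombinant HDAC1 or HDAC6 was incubated with compound, trypsin and Ac-peptide-AMC substrate for 1 h at room temperature. Fluorescence was read at ex 355/em 460 nm. Inhibition was calculated against the DMSO vehicle control.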

Histone deacetylase 1 [2] = molecular target: T1, Histone deacetylase 1; assay: Inhibition of recombinant full length HDAC1 (unknown origin) using Ac-peptide-AMC as substrate after 1 hr by fluorescence assay
Histone deacetylase 5 = Histone deacetylase 5 (Homo sapiens, UniProt Q9UQL6); assay: Inhibition of recombinant full length N-terminal GST-tagged human HDAC5 expressed in baculovirus infected Sf9 cells using Ac-peptide-AMC as substrate after 1 hr by fluorescence assay
Chain of Histone deacetylase 5 (Q9UQL6 whole entry): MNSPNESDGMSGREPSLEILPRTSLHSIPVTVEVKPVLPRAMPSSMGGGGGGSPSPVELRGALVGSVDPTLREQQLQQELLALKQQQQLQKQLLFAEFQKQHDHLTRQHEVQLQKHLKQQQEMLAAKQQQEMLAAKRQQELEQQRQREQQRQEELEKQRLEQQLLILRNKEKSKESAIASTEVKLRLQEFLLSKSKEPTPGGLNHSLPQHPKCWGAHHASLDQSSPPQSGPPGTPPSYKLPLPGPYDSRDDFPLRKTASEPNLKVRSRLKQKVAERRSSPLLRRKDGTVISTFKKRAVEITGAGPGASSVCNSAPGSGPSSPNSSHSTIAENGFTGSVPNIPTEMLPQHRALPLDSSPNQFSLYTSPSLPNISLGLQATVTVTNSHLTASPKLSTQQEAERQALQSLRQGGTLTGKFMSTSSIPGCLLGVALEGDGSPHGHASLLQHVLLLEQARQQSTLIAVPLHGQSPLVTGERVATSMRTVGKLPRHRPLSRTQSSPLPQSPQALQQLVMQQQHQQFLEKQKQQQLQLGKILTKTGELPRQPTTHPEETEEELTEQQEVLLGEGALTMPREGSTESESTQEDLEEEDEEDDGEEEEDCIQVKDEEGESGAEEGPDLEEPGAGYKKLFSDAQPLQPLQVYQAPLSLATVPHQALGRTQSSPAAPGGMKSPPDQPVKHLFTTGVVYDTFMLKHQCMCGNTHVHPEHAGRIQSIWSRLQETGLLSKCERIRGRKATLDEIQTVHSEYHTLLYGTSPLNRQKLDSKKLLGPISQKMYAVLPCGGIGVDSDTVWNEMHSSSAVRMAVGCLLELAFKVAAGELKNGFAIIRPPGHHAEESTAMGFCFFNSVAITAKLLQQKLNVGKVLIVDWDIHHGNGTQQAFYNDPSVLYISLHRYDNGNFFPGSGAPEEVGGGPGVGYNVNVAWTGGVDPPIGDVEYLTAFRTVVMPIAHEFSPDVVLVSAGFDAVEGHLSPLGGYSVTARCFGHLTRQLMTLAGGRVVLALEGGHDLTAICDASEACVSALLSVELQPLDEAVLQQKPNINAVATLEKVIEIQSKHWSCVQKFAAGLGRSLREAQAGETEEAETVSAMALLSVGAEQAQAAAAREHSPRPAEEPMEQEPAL

[3] = molecular target: Protein deacetylase HDAC6 (Homo sapiens, UniProt Q9UBN7); assay: Inhibition of recombinant full length HDAC6 (unknown origin) using Ac-peptide-AMC as substrate after 1 hr by fluorescence assay
Chain of Protein deacetylase HDAC6 (Q9UBN7 whole entry, the tested form may be a part): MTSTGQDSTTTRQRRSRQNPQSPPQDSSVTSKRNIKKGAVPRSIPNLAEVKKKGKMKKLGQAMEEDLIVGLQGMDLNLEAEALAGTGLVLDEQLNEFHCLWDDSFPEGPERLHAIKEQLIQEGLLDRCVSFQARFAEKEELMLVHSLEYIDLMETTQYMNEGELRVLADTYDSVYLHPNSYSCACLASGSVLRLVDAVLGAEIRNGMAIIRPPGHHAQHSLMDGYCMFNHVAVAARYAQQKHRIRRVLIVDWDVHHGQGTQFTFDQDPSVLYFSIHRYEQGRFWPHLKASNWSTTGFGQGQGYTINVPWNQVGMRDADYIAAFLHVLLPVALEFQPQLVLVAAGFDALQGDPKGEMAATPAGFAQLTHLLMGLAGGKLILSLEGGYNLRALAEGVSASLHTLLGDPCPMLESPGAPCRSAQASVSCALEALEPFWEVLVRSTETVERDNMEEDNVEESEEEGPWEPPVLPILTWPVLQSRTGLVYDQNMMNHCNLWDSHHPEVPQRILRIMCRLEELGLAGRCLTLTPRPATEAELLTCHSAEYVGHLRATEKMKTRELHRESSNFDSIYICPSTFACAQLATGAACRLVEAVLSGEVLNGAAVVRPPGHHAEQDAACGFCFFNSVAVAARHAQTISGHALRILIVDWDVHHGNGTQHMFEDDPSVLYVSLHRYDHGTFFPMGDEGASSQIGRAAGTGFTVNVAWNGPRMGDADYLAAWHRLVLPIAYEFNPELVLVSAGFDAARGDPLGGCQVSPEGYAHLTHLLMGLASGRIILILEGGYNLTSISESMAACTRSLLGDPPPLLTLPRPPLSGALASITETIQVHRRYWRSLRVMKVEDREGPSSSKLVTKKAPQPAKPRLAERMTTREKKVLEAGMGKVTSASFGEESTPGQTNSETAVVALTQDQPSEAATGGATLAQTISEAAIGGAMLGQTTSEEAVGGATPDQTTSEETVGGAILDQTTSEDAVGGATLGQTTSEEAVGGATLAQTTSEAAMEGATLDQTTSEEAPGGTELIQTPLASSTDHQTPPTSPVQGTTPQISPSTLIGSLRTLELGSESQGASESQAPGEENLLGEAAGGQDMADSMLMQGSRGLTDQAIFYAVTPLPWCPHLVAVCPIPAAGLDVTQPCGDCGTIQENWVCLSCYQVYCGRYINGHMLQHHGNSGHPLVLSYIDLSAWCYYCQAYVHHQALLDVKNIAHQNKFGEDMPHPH

[4] = molecular target: Polyamine deacetylase HDAC10 (Homo sapiens, UniProt Q969S8); assay: Inhibition of recombinant N-terminal FLAG-tagged human HDAC10 (2 to 631 residues) expressed in baculovirus infected Sf9 cells using Ac-peptide-AMC as substrate after 1 hr by fluorescence assay
Chain of Polyamine deacetylase HDAC10 (Q969S8 whole entry, the tested form may be a part): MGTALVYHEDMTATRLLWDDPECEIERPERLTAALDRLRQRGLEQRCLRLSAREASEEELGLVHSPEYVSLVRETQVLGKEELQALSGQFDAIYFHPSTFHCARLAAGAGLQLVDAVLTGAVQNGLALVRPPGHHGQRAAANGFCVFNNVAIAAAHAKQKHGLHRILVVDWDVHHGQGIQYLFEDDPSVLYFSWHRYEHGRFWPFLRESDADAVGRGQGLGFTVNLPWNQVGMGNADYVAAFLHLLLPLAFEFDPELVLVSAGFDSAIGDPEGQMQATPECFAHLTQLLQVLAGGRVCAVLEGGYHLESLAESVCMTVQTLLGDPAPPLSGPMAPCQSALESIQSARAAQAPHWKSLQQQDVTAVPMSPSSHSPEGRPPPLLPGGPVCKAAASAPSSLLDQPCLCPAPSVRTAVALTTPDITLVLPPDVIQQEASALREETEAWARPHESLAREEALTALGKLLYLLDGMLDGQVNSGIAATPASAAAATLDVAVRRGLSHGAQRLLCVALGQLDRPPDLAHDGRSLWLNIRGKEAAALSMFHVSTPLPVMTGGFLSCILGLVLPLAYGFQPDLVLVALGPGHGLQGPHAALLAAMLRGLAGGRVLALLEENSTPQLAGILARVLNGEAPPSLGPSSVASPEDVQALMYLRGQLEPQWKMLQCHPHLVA

SK-OV-3 = assay: Antiproliferative activity against human SKOV3 cells after 72 hrs by MTT assay; format: functional, cell-based; conditions: SK-OV-3, 72 h
MDA-MB-231 = assay: Antiproliferative activity against human MDA-MB-231 cells after 72 hrs by MTT assay; format: functional, cell-based; conditions: MDA-MB-231, 72 h
RPMI-8226 = assay: Antiproliferative activity against human RPMI8226 cells after 72 hrs by MTT assay; format: functional, cell-based; conditions: RPMI-8226, 72 h
Ramos = assay: Antiproliferative activity against human Ramos cells after 72 hrs by MTT assay; format: functional, cell-based
Leukemia cell = assay: Antiproliferative activity against human AML patient derived primary leukemia cells after 72 hrs by MTT assay; format: functional, cell-based
[5] = molecular target: Histone deacetylase 1/2/3 (Homo sapiens) (UniProt Q13547+O15379+Q92769); assay: Inhibition of HDAC1/2/3 in human MM1S cells assessed as increase in H3 acetylation after 6 hrs by Western blot analysis; format: cell-based
JeKo-1 [6] = assay: Cell cycle arrest in human JeKo1 cells assessed as accumulation at G1 phase at 10 nM after 24 hrs by propidium iodide staining based flow cytometric analysis (reference value: 63.16 %); format: functional
JeKo-1 [7] = assay: Cell cycle arrest in human JeKo1 cells assessed as accumulation at G1 phase at 100 nM after 24 hrs by propidium iodide staining based flow cytometric analysis (reference value: 63.16 %); format: functional
JeKo-1 [8] = assay: Cell cycle arrest in human JeKo1 cells assessed as accumulation at G2/M phase at 100 nM after 24 hrs by propidium iodide staining based flow cytometric analysis (reference value: 10.71 %); format: functional
JeKo-1 [9] = assay: Cell cycle arrest in human JeKo1 cells assessed as accumulation at S phase at 1000 nM after 24 hrs by propidium iodide staining based flow cytometric analysis (reference value: 26.13 %); format: functional
JeKo-1 [10] = assay: Induction of apoptosis in human JeKo1 cells assessed as viable cells at 100 nM after 48 hrs by annexin V-FITC/propidium iodide staining-based flow cytometric method (reference value: 91.6 %); format: functional; conditions: JeKo-1, 48 h, read-out: Activity
In short: (§1)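 Jeko-1 cells were grown in RPMI-1640 with 10% FBS at 37 °C under 5% CO2. They were exposed to 0, 10, 100 or 1000 nM for 48 h, then apoptosis induction was analysed.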

JeKo-1 [11] = assay: Induction of apoptosis in human JeKo1 cells assessed as late apoptotic cells at 100 nM after 48 hrs by annexin V-FITC/propidium iodide staining-based flow cytometric method (reference value: 3.07 %); format: functional; in short: as §1
JeKo-1 [12] = assay: Induction of apoptosis in human JeKo1 cells assessed as necrotic cells at 100 nM after 48 hrs by annexin V-FITC/propidium iodide staining-based flow cytometric method (reference value: 2.03 %); format: functional; in short: as §1
JeKo-1 [13] = assay: Induction of apoptosis in human JeKo1 cells assessed as viable cells at 1000 nM after 48 hrs by annexin V-FITC/propidium iodide staining-based flow cytometric method (reference value: 91.6 %); format: functional; conditions: JeKo-1, 48 h, read-out: Activity; in short: as §1
JeKo-1 [14] = assay: Induction of apoptosis in human JeKo1 cells assessed as necrotic cells at 1000 nM after 48 hrs by annexin V-FITC/propidium iodide staining-based flow cytometric method (reference value: 2.03 %); format: functional; in short: as §1
JeKo-1 [15] = assay: Induction of cell cycle arrest in human JeKo1 cells assessed as accumulation at G1 phase after 24 hrs by propidium iodide staining-based flow cytometric method; format: functional
[16] = Volume of distribution at steady state in Sprague-Dawley rat at 5 mg/kg, po measured upto 24 hrs by LC-MS/MS analysis; format: ADME, organism-based; conditions: in vivo
In short: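 SD rats (200-250 g), six per time point, given 5 mg/kg orally; blood drawn by cardiac puncture at 0, 5, 15, 30, 45 min and 1, 2, 4, 6, 8, 10, 12, 24 h, held on ice. Plasma separated by centrifugation (4000 g, 15 min, 4 °C), stored at -80 °C, assayed by LC-MS/MS in multiple-reaction monitoring mode; parameters from noncompartmental analysis.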

[17] = Oral bioavailability in Sprague-Dawley rat at 5 mg/kg measured upto 24 hrs by LC-MS/MS analysis; format: ADME, organism-based; conditions: in vivo
In short: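 SD rats (200-250 g), six per time point, given 5 mg/kg as a tail-vein bolus or orally. Blood was taken by cardiac puncture before dosing and at 5, 15, 30, 45 min and 1, 2, 4, 6, 8, 10, 12 and 24 h. Plasma was spun at 4000 g for 15 min at 4 °C and stored at -80 °C. Analysis was LC-MS/MS with multiple-reaction monitoring, followed by noncompartmental analysis.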

[18] = Toxicity in NOD/SCID mouse xenografted with human Daudi cells at 10 mg/kg, iv treated on day 1,3 and 5 per week and measured for every 2 days; format: organism-based; conditions: in vivo, 48 h
In short: (§2)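 Female NOD/SCID mice (5–6 weeks) bearing s.c. Daudi xenografts, six per group. Dosing was 10 mg/kg i.v. or 20 mg/kg p.o. in 8% HP-β-CD on days 1, 3 and 5 weekly. Behaviour was observed, and organ tissues were collected at sacrifice for H&E staining.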

[19] = Toxicity in NOD/SCID mouse xenografted with human Daudi cells assessed as organ damage at 10 mg/kg, iv treated on day 1,3 and 5 per week and measured for every 2 days by H and E staining based assay; format: organism-based; conditions: in vivo, 48 h; in short: as §2
[20] = Toxicity in NOD/SCID mouse xenografted with human Daudi cells assessed as organ damage at 20 mg/kg, po treated on day 1,3 and 5 per week and measured for every 2 days by H and E staining based assay; format: organism-based; conditions: in vivo, 48 h; in short: as §2

T1 sequence (Q13547 whole entry): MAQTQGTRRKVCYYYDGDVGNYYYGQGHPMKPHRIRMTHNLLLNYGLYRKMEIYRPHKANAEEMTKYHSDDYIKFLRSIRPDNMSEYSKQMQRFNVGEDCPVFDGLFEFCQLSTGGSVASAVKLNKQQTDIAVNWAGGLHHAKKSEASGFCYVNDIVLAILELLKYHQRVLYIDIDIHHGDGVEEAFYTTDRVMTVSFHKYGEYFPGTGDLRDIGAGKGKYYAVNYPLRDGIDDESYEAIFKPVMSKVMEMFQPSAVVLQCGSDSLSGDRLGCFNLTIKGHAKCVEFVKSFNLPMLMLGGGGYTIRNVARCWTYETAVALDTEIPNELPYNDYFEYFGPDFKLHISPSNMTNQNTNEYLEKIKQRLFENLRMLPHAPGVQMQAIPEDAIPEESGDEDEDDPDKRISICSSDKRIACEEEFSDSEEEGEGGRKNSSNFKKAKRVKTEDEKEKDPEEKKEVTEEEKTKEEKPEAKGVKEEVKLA

Work on Cc1ccc(CN2CCC(c3noc(CN(C)c4ncc(C(=O)NO)cn4)n3)CC2)cc1 yielded an inhibition (Histone deacetylase 1 [1]) of 96%, an IC50 (Histone deacetylase 1 [2]) of 1.8 nM and an IC50 (Histone deacetylase 5) of 540 nM. For the same molecule, the IC50 [3] was 56 nM, the IC50 [4] was 102 nM and the IC50 (SK-OV-3) was 20.5 nM. It also gave an IC50 (MDA-MB-231) of 25.6 nM, an IC50 (RPMI-8226) of 15.6 nM and an IC50 (Ramos) of 17.8 nM. The IC50 (Leukemia cell) was 21.2 to 61.1 nM, the inhibition [5] was “Dose-dependent effect” and the Activity (JeKo-1 [6]) was 66.88%. The Activity (JeKo-1 [7]) was 80.74%, the Activity (JeKo-1 [8]) was 10.77% and the Activity (JeKo-1 [9]) was 12.82%. For the same molecule, the viability at 0.1 µM (JeKo-1 [10]) was 54.3%, the Activity (JeKo-1 [11]) was 17.3% and the Activity (JeKo-1 [12]) was 0.061%. The viability at 1 µM (JeKo-1 [13]) was 26.9%, the Activity (JeKo-1 [14]) was 0.096% and the Activity (JeKo-1 [15]) was “Dose-dependent effect”. The Vdss [16] was 29.13 L/kg, the bioavailability [17] was 53.5% and the Activity [18] was “Non-Toxic”. For the same molecule, the Activity [19] was “Non-Toxic” and the Activity [20] was “Non-Toxic”.
